This is an account of results in ChEMBL document CHEMBL1148000, “Naphthyl piperazines with dual activity as 5-HT1D antagonists and 5-HT reuptake inhibitors” (Bioorg Med Chem Lett, 2007).

Active and inactive are the calls of the source. The calls are words filed in the database; no cut-off is given here.

In one experiment the target is D(2) dopamine receptor (Rattus norvegicus, UniProt P61169). Nature of the experiment: Displacement of [3H]raclopride from dopamine D2 receptor in rat caudate membranes. The format is cell membranes, Membrane. Summed up: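 D2 binding was measured in rat caudate membranes with [3H]-raclopride. Ki (nM) is the mean of runs in triplicate.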
Experiment [1] concerns the target 5-hydroxytryptamine receptor 1B (Homo sapiens, UniProt P28222). Nature of the experiment: Displacement of [3H]GR-125743 from human 5HT1B expressed in LM(tk-) cells. Format: cell-based. Summed up: (§1)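 Human 5-HT1B or 5-HT1D receptors were cloned into L-M(tk-) cells, and membrane homogenates were prepared from these cells. Binding used [3H]-GR125743 as radioligand. Ki (nM) is the mean of runs in triplicate.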
A general note: Displacement assays read how much labelled ligand stays bound in the presence of the test substance.

Experiment [2] has as its target Sodium-dependent serotonin transporter (Homo sapiens, UniProt P31645). Description: Displacement of [3H]citalopram from human 5HT transporter expressed in HEK293 cells. The format is cell-based. Summed up: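 Human serotonin transporter was expressed in HEK293 cells. Inhibition was measured as displacement of [3H]-citalopram. Ki (nM) is the mean of runs in triplicate.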

The target of experiment [3] is T1, 5-hydroxytryptamine receptor 1D (Homo sapiens, UniProt P28221). Description: Displacement of [3H]GR-125743 from human 5HT1D expressed in LM(tk-) cells. Format: cell-based. Summed up: as §1
Experiment [4] deals with T1, 5-hydroxytryptamine receptor 1D. Description: Antagonist activity at human 5HT1D expressed in LM(tk-) cells by [35S]GTPgamma binding assay. Format: functional, cell-based. Summed up: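 5-HT dose–response curves for [35S]GTPγS binding were run in LM(tk-) cells stably expressing the human 5-HT1D receptor. Antagonism was read as the rightward shift of these curves. Results are given as KB or as % displacement at 30 nM.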

In experiment [5] the target is T2, Adrenergic receptor alpha-1 (Rattus norvegicus, UniProt P15823+P23944+P43140).
T2 sequence (P15823 whole entry): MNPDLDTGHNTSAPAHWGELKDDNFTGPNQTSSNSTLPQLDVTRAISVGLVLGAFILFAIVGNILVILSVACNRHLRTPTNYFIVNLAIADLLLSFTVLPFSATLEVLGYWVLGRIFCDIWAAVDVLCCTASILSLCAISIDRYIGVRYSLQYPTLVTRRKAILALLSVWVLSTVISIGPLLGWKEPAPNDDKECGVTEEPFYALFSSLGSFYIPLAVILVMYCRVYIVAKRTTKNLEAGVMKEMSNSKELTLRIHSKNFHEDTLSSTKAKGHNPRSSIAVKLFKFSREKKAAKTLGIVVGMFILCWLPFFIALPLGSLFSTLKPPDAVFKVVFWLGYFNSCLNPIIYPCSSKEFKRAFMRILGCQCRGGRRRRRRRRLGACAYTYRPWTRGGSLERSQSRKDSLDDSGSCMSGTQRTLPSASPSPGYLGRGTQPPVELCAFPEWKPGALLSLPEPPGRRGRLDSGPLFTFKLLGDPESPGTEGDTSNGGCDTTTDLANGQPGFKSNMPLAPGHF
T2 sequence (P23944 whole entry): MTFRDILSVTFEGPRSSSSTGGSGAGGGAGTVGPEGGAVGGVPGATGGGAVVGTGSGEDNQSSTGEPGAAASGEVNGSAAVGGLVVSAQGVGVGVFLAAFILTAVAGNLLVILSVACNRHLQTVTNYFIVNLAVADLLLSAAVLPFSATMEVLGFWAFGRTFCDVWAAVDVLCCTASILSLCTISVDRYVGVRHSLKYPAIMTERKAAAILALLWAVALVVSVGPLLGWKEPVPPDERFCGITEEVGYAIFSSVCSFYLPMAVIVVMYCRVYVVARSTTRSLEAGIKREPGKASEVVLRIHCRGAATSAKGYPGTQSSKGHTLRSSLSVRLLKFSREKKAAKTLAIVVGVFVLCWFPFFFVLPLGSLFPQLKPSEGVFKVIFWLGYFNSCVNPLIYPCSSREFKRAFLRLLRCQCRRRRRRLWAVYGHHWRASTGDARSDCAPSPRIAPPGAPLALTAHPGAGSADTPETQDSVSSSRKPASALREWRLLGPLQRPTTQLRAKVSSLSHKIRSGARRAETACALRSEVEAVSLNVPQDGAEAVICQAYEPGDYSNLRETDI
T2 sequence (P43140 whole entry): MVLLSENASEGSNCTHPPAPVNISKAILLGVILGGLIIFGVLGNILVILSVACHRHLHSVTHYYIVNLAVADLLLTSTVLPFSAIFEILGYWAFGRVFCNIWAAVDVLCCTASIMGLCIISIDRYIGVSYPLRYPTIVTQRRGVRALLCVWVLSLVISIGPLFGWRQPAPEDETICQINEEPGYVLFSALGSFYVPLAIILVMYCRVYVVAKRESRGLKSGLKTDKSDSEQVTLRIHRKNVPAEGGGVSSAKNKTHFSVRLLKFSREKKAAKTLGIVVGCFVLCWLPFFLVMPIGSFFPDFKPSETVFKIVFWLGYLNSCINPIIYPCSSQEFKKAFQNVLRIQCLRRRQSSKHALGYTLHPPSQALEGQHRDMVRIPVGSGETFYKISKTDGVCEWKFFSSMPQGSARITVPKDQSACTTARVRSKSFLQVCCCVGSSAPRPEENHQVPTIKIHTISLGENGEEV
Description: Displacement of [3H]prazosin from adrenergic alpha-1 receptor in rat cortical membranes. Format: cell membranes, Membrane. The method, boiled down:
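Rat cortex membranes were used, with [3H]-prazosin as radioligand for α1 binding. Ki (nM) is the mean of runs in triplicate.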

Experiment [6] has as its target T3, 5-hydroxytryptamine receptor 1A (Homo sapiens, UniProt P08908).
T3 sequence (P08908 whole entry): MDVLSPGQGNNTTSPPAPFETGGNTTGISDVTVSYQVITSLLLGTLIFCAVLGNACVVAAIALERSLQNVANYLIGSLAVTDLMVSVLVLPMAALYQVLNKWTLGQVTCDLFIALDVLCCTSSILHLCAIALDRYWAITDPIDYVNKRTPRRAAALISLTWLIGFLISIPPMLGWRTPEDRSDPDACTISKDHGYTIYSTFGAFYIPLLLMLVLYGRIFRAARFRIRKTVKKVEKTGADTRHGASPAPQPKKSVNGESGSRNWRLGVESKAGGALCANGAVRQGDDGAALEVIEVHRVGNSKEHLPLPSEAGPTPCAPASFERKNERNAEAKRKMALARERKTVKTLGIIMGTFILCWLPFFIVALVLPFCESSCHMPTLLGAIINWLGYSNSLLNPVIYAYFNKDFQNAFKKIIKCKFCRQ
Description: Displacement of [3H]8-OH-DPAT from human 5HT1A expressed in LM(tk-) cells. The format is cell-based. Summed up:
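Human 5-HT1A was cloned into L-M(tk-) cells, and membrane homogenates were prepared. Binding used [3H]-8-OH-DPAT as radioligand. Ki (nM) is the mean of runs in triplicate.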

Experiment [7] has as its target T1, 5-hydroxytryptamine receptor 1D. Nature of the experiment: Functional antagonism of 5-HT-stimulated GTP-gamma-[35S] binding to human 5HT1D expressed in LM(tk-) cells at 30 nM. Set-up: scale not given: the % may be the effect or the level left. For orientation: GTPγS resists hydrolysis and so accumulates on activated G proteins.
A further experiment has as its system Hypothalamus. Description: Increase in extracellular 5HT level in guinea pig hypothalamus at 10 mg/kg, po after 3 hrs. Format: functional, organism-based. Set-up: dose 10 mg/kg. The following applies: Cavia porcellus. Summed up:
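Microdialysis was done in the hypothalamus of freely moving guinea pigs. Dosing was 10 mg/kg po. Extracellular 5-HT is expressed as a percentage of a pre-injection control period, assessed over 3 h post-dose, as means + SEM.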

T1 sequence (P28221 whole entry): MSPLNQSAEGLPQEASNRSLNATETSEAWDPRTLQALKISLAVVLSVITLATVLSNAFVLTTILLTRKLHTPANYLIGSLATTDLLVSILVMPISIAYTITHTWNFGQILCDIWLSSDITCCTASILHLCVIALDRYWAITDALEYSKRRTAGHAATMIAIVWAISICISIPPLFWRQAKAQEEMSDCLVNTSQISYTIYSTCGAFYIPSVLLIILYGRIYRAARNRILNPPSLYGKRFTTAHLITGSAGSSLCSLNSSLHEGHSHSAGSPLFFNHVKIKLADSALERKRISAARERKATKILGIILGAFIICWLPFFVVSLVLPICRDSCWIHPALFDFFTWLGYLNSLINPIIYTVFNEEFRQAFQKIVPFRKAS
Sodium-dependent serotonin transporter, sequence (P31645 whole entry): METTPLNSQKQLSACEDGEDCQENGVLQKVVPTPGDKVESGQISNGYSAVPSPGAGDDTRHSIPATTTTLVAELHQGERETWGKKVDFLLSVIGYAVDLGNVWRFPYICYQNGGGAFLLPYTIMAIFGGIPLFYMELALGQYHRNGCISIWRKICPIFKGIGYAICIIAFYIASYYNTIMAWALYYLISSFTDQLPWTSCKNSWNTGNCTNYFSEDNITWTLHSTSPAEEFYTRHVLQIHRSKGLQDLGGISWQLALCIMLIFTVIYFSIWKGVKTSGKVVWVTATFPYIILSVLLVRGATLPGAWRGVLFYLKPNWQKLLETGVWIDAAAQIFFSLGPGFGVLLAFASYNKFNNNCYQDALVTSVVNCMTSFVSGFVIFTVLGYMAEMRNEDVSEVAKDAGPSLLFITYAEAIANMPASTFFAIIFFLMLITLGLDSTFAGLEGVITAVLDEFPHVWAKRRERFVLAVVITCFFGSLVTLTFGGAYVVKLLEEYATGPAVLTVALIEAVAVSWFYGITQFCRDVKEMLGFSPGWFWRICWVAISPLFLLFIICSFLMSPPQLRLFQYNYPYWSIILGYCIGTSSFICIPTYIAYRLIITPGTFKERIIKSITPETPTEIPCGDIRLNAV
5-hydroxytryptamine receptor 1B, sequence (P28222 whole entry): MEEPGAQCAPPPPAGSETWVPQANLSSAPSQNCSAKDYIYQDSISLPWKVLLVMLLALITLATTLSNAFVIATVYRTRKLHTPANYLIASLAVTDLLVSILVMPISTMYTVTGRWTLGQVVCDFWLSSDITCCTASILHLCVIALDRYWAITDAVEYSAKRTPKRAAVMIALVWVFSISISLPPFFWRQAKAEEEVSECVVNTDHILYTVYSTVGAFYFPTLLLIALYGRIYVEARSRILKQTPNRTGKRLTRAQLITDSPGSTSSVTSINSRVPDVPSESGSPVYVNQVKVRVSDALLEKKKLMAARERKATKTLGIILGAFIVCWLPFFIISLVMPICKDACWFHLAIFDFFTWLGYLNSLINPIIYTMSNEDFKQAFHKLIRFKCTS
D(2) dopamine receptor, sequence (P61169 whole entry): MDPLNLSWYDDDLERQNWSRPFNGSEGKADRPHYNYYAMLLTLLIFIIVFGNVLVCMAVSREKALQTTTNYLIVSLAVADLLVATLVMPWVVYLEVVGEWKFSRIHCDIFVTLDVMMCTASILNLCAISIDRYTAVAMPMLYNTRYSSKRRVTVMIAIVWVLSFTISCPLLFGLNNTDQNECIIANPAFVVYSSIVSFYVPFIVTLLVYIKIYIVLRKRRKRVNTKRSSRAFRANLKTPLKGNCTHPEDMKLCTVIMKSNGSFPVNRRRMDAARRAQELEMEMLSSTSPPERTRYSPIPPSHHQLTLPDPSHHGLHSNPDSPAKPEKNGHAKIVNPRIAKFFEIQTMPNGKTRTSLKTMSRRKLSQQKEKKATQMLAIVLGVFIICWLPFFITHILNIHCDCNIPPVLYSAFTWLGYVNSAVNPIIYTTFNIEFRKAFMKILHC

Turning to `C[C@H]1CN(c2cccc3cc(C#N)ccc23)CCN1CC[C@H]1OCc2cc(C(N)=O)ccc21`, the Ki (commonly a dissociation constant, usually derived from enzyme kinetics or from competition with a known ligand) at D(2) dopamine receptor was determined as 346 nM; in experiment [1] it was 88 nM; in [2], 1.3 nM; in [3], 1.8 nM; in experiment [5] it was 338 nM. Also, the Kb (commonly the equilibrium dissociation constant of an antagonist, usually derived from a functional assay) in [4] was 0.18 nM.

Consider `C[C@@H]1CN(c2cccc3cc(F)ccc23)CCN1CCC1OCCc2cc(C(N)=O)ccc21` (some centres undefined), for which the Ki on D(2) dopamine receptor was 4.7 nM; in experiment [1] it was 281 nM; in experiment [2], 0.8 nM; in experiment [3] it was 56 nM; in experiment [5], 16 nM. In [4], this molecule gave a Kb of 0.01 nM.

Regarding `C[C@H]1CN(c2ccc3cc(F)ccc3c2)CCN1CC[C@@H]1OCCc2cc(C(N)=O)ccc21`, the Ki at D(2) dopamine receptor was 1170 nM; in experiment [1], above 1000 nM; in experiment [2], 2.1 nM; in [3], 14 nM; in [5] it was 91 nM; in experiment [6] it was 307 nM. The molecule further yielded a Kb in experiment [4] of 4.05 nM.

Regarding `C[C@H]1CN(c2cccc3cc(F)ccc23)CCN1CC[C@H]1OCc2cc(C(N)=O)ccc21`, the Ki on D(2) dopamine receptor was 107 nM; in [1], above 1000 nM; in experiment [2] it was 8.8 nM; in experiment [3] it was 67 nM; in [5], 43 nM; in experiment [6], 13 nM. The same molecule displayed a Kb in experiment [4] of 1.9 nM.

In the case of `N#Cc1ccc2c(N3CCN(CC[C@@H]4OCCc5cc(C(N)=O)ccc54)CC3)cccc2c1`, the Activity in experiment [7] is 101%. Further, the Ki at D(2) dopamine receptor was 88 nM; in experiment [1] it was 15 nM; in [2] it was 5.7 nM; in experiment [3], 1 nM; in experiment [5] it was 178 nM; in experiment [6], 16 nM.

Regarding `C[C@H]1CN(c2cccc3cc(F)ccc23)CCN1CC[C@@H]1OCc2cc(C(N)=O)ccc21`, the Ki at D(2) dopamine receptor worked out at 26 nM; in experiment [1], 114 nM; in [2], 1.3 nM; in experiment [3], 14 nM; in experiment [5], 64 nM; in [6], 13 nM. The molecule further gave a Kb in experiment [4] of 0.05 nM.

In the case of `NC(=O)c1ccc2c(c1)CCOC2CCN1CC=C(c2c[nH]c3cc(F)ccc23)CC1` (centres undefined), the Ki was 42 nM on D(2) dopamine receptor; 203 nM in experiment [1]; 0.1 nM in experiment [2]; 8 nM in [3]; 0.7 nM in [5]. The Kb in experiment [4] was 4.3 nM.

For `C[C@H]1CN(c2cccc3cc(C#N)ccc23)CCN1CC[C@@H]1OCCc2cc(C(N)=O)ccc21`, the Activity in experiment [7] came to 124%. Moreover, the Ki at D(2) dopamine receptor is 287 nM; in experiment [1], 21 nM; in experiment [2] it was 2.2 nM; in experiment [3] it was 0.9 nM; in experiment [5], 353 nM; in [6], 26 nM. In the experiment with Hypothalamus, the result was Active.

Turning to `NC(=O)c1ccc2c(c1)CCO[C@H]2CCN1CCN(c2ccc3cc(F)ccc3c2)CC1`, the Ki on D(2) dopamine receptor is 704 nM; in experiment [1], above 1000 nM; in [2] it was 8.1 nM; in experiment [3], 10 nM; in [5] it was 96 nM. The Kb in experiment [4] stood at 0.86 nM.

Turning to `C[C@@H]1CN(c2cccc3cc(F)ccc23)CCN1CC[C@@H]1OCCc2cc(C(N)=O)ccc21`, the Ki was 71 nM at D(2) dopamine receptor; 103 nM in [1]; 3 nM in experiment [2]; 7 nM in experiment [3]; 80 nM in experiment [5]; 115 nM in experiment [6]. Moreover, the Kb in experiment [4] was found to be 0.01 nM.

As for `C[C@@H]1CN(c2cccc3cc(F)ccc23)CCN1CC[C@H]1OCCc2cc(C(N)=O)ccc21`, the Ki on D(2) dopamine receptor came to 78 nM; in experiment [1], 91 nM; in experiment [2] it was 7.4 nM; in experiment [3], 88 nM; in [5], 74 nM; in [6] it was 105 nM. The Kb in experiment [4] was found to be 11.1 nM.
